Assay results taken from ChEMBL document CHEMBL1208778, “Synthesis and anti-cancer activity of chalcone linked imidazolones” (2010).
The source made the active and inactive calls. The calls are words filed in the database; no cut-off is given here.

Assays:
MCF7 [1] = assay: Cell cycle arrest in human MCF7 cells assessed as accumulation at G0 phase at 10 uM after 24 hrs by FACS analysis; format: functional
Procedure, shortened: (§1)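 MCF-7 breast carcinoma cells were exposed to 10 µM test compound for 24 h, with DMSO as the vehicle control. Cell-cycle distribution was read by FACS as the percentage of cells in G0, G1, S and G2/M.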

MCF7 [2] = assay: Cell cycle arrest in human MCF7 cells assessed as accumulation at G1 phase at 10 uM after 24 hrs by FACS analysis; format: functional; procedure, shortened: as §1
MCF7 [3] = assay: Cell cycle arrest in human MCF7 cells assessed as accumulation at S phase at 10 uM after 24 hrs by FACS analysis; format: functional; procedure, shortened: as §1
MCF7 [4] = assay: Cell cycle arrest in human MCF7 cells assessed as accumulation at G2/M phase at 10 uM after 24 hrs by FACS analysis; format: functional; procedure, shortened: as §1
MCF7 [5] = assay: Cell cycle arrest in human MCF7 cells assessed as accumulation at G0 phase at 30 uM after 24 hrs by FACS analysis; format: functional
Procedure, shortened: (§2)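 MCF-7 cells were treated at 30 µM for 24 h alongside a DMSO control. Fractions in G0, G1, S and G2/M phases were measured by FACS, and values are means of three experiments.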

MCF7 [6] = assay: Cell cycle arrest in human MCF7 cells assessed as accumulation at G1 phase at 30 uM after 24 hrs by FACS analysis; format: functional; procedure, shortened: as §2
MCF7 [7] = assay: Cell cycle arrest in human MCF7 cells assessed as accumulation at S phase at 30 uM after 24 hrs by FACS analysis; format: functional; procedure, shortened: as §2
MCF7 [8] = assay: Cell cycle arrest in human MCF7 cells assessed as accumulation at G2/M phase at 30 uM after 24 hrs by FACS analysis; format: functional; procedure, shortened: as §2
MCF7 [9] = assay: Induction of apoptosis in human MCF7 cells assessed as decrease in procaspase 7 level at 30 uM after 24 hrs by Western blot analysis; format: functional, cell-based
Procedure, shortened: (§3)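 MCF-7 breast carcinoma cells were exposed to 30 µM compound for 24 h, with CA-4 as positive control. Cell lysates were then immunoblotted with antibodies to procaspase-7 and cleavage-specific PARP, using β-actin as loading control.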

MCF7 [10] = assay: Induction of apoptosis in human MCF7 cells assessed as […] in PARP cleavage at 30 uM after 24 hrs by Western blot analysis; format: functional, cell-based; procedure, shortened: as §3
[11] = Growth inhibition of human RPMI8266 cells; format: functional
Procedure, shortened: (§4)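 Five-dose testing was run within the NCI (Bethesda) in vitro Anticancer Screen Program on a panel of 53 human tumour cell lines from nine cancer types. Growth inhibition is reported as GI50.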

K562 = assay: Growth inhibition of human K562 cells; format: functional; procedure, shortened: as §4
A549 = assay: Growth inhibition of human A549 cells; format: functional; procedure, shortened: as §4
EKVX = assay: Growth inhibition of human EKVX cells; format: functional; procedure, shortened: as §4
HOP-62 = assay: Growth inhibition of human HOP62 cells; format: functional; procedure, shortened: as §4
HOP-92 = assay: Growth inhibition of human HOP92 cells; format: functional; procedure, shortened: as §4
NCI-H226 = assay: Growth inhibition of human NCI-H226 cells; format: functional; procedure, shortened: as §4
NCI-H23 = assay: Growth inhibition of human NCI-H23 cells; format: functional; procedure, shortened: as §4
NCI-H322M = assay: Growth inhibition of human NCI-H322M cells; format: functional; procedure, shortened: as §4
NCI-H460 = assay: Growth inhibition of human NCI-H460 cells; format: functional; procedure, shortened: as §4
NCI-H522 = assay: Growth inhibition of human NCI-H522 cells; format: functional; procedure, shortened: as §4
COLO 205 = assay: Growth inhibition of human COLO205 cells; format: functional; procedure, shortened: as §4
HCC 2998 = assay: Growth inhibition of human HCC2998 cells; format: functional; procedure, shortened: as §4
HCT-116 = assay: Growth inhibition of human HCT116 cells; format: functional; procedure, shortened: as §4
HCT-15 = assay: Growth inhibition of human HCT15 cells; format: functional; procedure, shortened: as §4
HT-29 = assay: Growth inhibition of human HT-29 cells; format: functional; procedure, shortened: as §4
KM12 = assay: Growth inhibition of human KM12 cells; format: functional; procedure, shortened: as §4
SW-620 = assay: Growth inhibition of human SW620 cells; format: functional
Procedure, shortened: (§5)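 Compounds that passed a preliminary screen were tested at five doses in the NCI (Bethesda) in vitro Anticancer Screen Program against a 53-line human tumour panel spanning leukemia, lung, colon, CNS, melanoma, ovarian, renal, prostate and breast. Growth inhibition is reported as GI50.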

SF-268 = assay: Growth inhibition of human SF268 cells; format: functional; procedure, shortened: as §4
SF-295 = assay: Growth inhibition of human SF295 cells; format: functional; procedure, shortened: as §4
SF-539 = assay: Growth inhibition of human SF539 cells; format: functional; procedure, shortened: as §4
SNB-19 = assay: Growth inhibition of human SNB19 cells; format: functional; procedure, shortened: as §5
SNB-75 = assay: Growth inhibition of human SNB75 cells; format: functional; procedure, shortened: as §5
U-251 = assay: Growth inhibition of human U251 cells; format: functional; procedure, shortened: as §5
A498 = assay: Growth inhibition of human A498 cells; format: functional; procedure, shortened: as §4
786-0 = assay: Growth inhibition of human 786-0 cells; format: functional; procedure, shortened: as §4
ACHN = assay: Growth inhibition of human ACHN cells; format: functional; procedure, shortened: as §4
CAKI-1 = assay: Growth inhibition of human Caki1 cells; format: functional; procedure, shortened: as §4
RXF 393 = assay: Growth inhibition of human RXF393 cells; format: functional; procedure, shortened: as §4
SN12C = assay: Growth inhibition of human SN12C cells; format: functional; procedure, shortened: as §5
TK-10 = assay: Growth inhibition of human TK10 cells; format: functional; procedure, shortened: as §5
UO-31 = assay: Growth inhibition of human UO31 cells; format: functional; procedure, shortened: as §5
PC-3 = assay: Growth inhibition of human PC3 cells; format: functional; procedure, shortened: as §4
OVCAR-3 = assay: Growth inhibition of human OVCAR-3 cells; format: functional; procedure, shortened: as §4
OVCAR-4 = assay: Growth inhibition of human OVCAR4 cells; format: functional; procedure, shortened: as §4
OVCAR-5 = assay: Growth inhibition of human OVCAR5 cells; format: functional; procedure, shortened: as §4
OVCAR-8 = assay: Growth inhibition of human OVCAR8 cells; format: functional; procedure, shortened: as §4
NCI/ADR-RES = assay: Growth inhibition of human NCI/ADR-RES cells; format: functional; procedure, shortened: as §4
SK-OV-3 = assay: Growth inhibition of human SKOV3 cells; format: functional; procedure, shortened: as §5
MCF7 [12] = assay: Growth inhibition of human MCF7 cells; format: functional; procedure, shortened: as §4
MDA-MB-231 = assay: Growth inhibition of human MDA-MB-231 cells; format: functional; procedure, shortened: as §4
[13] = Growth inhibition of human Hs 578T cells; format: functional; procedure, shortened: as §4
BT-549 = assay: Growth inhibition of human BT549 cells; format: functional; procedure, shortened: as §4
T47D = assay: Growth inhibition of human T47D cells; format: functional; procedure, shortened: as §5
LOX IMVI = assay: Growth inhibition of human LOXIMVI cells; format: functional; procedure, shortened: as §4
Malme-3M = assay: Growth inhibition of human MALME-3M cells; format: functional; procedure, shortened: as §4
M14 = assay: Growth inhibition of human M14 cells; format: functional; procedure, shortened: as §4
MDA-MB-435 = assay: Growth inhibition of human MDA-MB-435 cells; format: functional; procedure, shortened: as §4
SK-MEL-2 = assay: Growth inhibition of human SK-MEL-2 cells; format: functional; procedure, shortened: as §4
SK-MEL-28 = assay: Growth inhibition of human SK-MEL-28 cells; format: functional; procedure, shortened: as §4
SK-MEL-5 = assay: Growth inhibition of human SK-MEL-5 cells; format: functional; procedure, shortened: as §4
UACC-257 = assay: Growth inhibition of human UACC257 cells; format: functional; procedure, shortened: as §5
UACC-62 = assay: Growth inhibition of human UACC62 cells; format: functional; procedure, shortened: as §5

COc1cc(/C=C/C(=O)c2cccc(N)c2)cc(OC)c1OC
Activity (MCF7 [1]): 2.87% | Activity (MCF7 [2]): 56.17% | Activity (MCF7 [3]): 14.96% | Activity (MCF7 [4]): 23.57% | Activity (MCF7 [5]): 22.58% | Activity (MCF7 [6]): 52.31% | Activity (MCF7 [7]): 9.31% | Activity (MCF7 [8]): 15.8% | Activity (MCF7 [9]): inactive | Activity (MCF7 [10]): inactive

COc1ccc(-c2cn(-c3cccc(C(=O)/C=C/c4cc(OC)c(OC)c(OC)c4)c3)c(=O)[nH]2)cc1
GI50 [11]: 920 nM | GI50 (K562): 1270 nM | GI50 (A549): 11.8 µM | GI50 (EKVX): 4.2 µM | GI50 (HOP-62): 5.91 µM | GI50 (HOP-92): 14.9 µM | GI50 (NCI-H226): 35.2 µM | GI50 (NCI-H23): 1630 nM | GI50 (NCI-H322M): 2660 nM | GI50 (NCI-H460): 1560 nM | GI50 (NCI-H522): 1850 nM | GI50 (COLO 205): 1840 nM | GI50 (HCC 2998): 1640 nM | GI50 (HCT-116): 370 nM | GI50 (HCT-15): 1380 nM | GI50 (HT-29): 1280 nM | GI50 (KM12): 1420 nM | GI50 (SW-620): 450 nM | GI50 (SF-268): 3.21 µM | GI50 (SF-295): 4.95 µM | GI50 (SF-539): 2000 nM | GI50 (SNB-19): 4.38 µM | GI50 (SNB-75): 4.59 µM | GI50 (U-251): 880 nM | GI50 (A498): 4.21 µM | GI50 (786-0): 1610 nM | GI50 (ACHN): 1820 nM | GI50 (CAKI-1): 3.05 µM | GI50 (RXF 393): 1920 nM | GI50 (SN12C): 3.5 µM | GI50 (TK-10): 3.04 µM | GI50 (UO-31): 1910 nM | GI50 (PC-3): 6.22 µM | GI50 (OVCAR-3): 1780 nM | GI50 (OVCAR-4): 3.57 µM | GI50 (OVCAR-5): 2640 nM | GI50 (OVCAR-8): 2530 nM | GI50 (NCI/ADR-RES): 1700 nM | GI50 (SK-OV-3): 4.6 µM | GI50 (MCF7 [12]): 440 nM | GI50 (MDA-MB-231): 5.48 µM | GI50 [13]: 3.39 µM | GI50 (BT-549): 2590 nM | GI50 (T47D): 3.84 µM | GI50 (LOX IMVI): 720 nM | GI50 (Malme-3M): 1790 nM | GI50 (M14): 1850 nM | GI50 (MDA-MB-435): 1860 nM | GI50 (SK-MEL-2): 2630 nM | GI50 (SK-MEL-28): 2030 nM | GI50 (SK-MEL-5): 2030 nM | GI50 (UACC-257): 3.04 µM | GI50 (UACC-62): 2060 nM | Activity (MCF7 [1]): 3.79% | Activity (MCF7 [2]): 60.66% | Activity (MCF7 [3]): 21.47% | Activity (MCF7 [4]): 14.08% | Activity (MCF7 [5]): 36.02% | Activity (MCF7 [6]): 46.02% | Activity (MCF7 [7]): 8.45% | Activity (MCF7 [8]): 9.51%
